{"data": "Experimental data from different studies", "note": "Lines come from different studies, so protocols differ."}
{"SMILES": "c1ccc2[nH]c(-c3ccc4c(c3)OCO4)nc2c1", "cell line": "human Rhabdomyosarcoma cell", "test": "cell growth or viability, MTT", "conditions": "48 h", "IC50": "> 100 µM"}
{"SMILES": "COCCCN1C(/C=C/c2cccnc2)=CC(=O)CC1c1cccnc1 (centres unmarked)", "cell line": "CHO-K1", "test": "cell growth or viability, MTT", "conditions": "72 h", "IC50": "> 75 µM"}
{"SMILES": "CC(=O)O[C@@]12CO[C@@H]1C[C@H](O)[C@@]1(C)C(=O)[C@H](O)C3=C(C)[C@@H](OC(=O)[C@H](O)[C@@H](NC(=O)OC(C)(C)C)c4ccccc4)C[C@@](O)([C@@H](OC(=O)c4ccccc4)[C@H]21)C3(C)C", "cell line": "MDA-MB-436", "test": "cell growth or viability, ATP luminescence", "conditions": "72 h", "IC50": "0.0037 µM"}
{"SMILES": "COc1ccc(-c2nc3ccccc3[nH]2)cc1O", "cell line": "human Rhabdomyosarcoma cell", "test": "cell growth or viability, MTT", "conditions": "48 h", "IC50": "53.1 µM"}
{"SMILES": "COc1ccccc1OCCN(C)CC(O)COc1cccc2[nH]c3ccccc3c12 (centres unmarked)", "cell line": "NCI-H1299", "test": "cell growth or viability, CCK-8", "conditions": "72 h", "IC50": "39.5 µM"}
{"SMILES": "CC(C)(C)Nc1c(-c2ccc([N+](=O)[O-])cc2)nc2ccccn12", "cell line": "Vero", "test": "cell growth or viability, MTT", "conditions": "48 h", "IC50": "85 µM"}
{"SMILES": "COc1ccccc1OCCNCC(O)COc1cccc2[nH]c3ccccc3c12 (centres unmarked)", "cell line": "NCI-H1299", "test": "cell growth or viability, CCK-8", "conditions": "72 h", "IC50": "32.4 µM"}
{"SMILES": "Cc1ccc2nc(-c3ccco3)[nH]c2c1", "cell line": "human Rhabdomyosarcoma cell", "test": "cell growth or viability, MTT", "conditions": "48 h", "IC50": "> 100 µM"}
{"SMILES": "CC1CS(=O)(=O)CCN1/N=C/c1ccc([N+](=O)[O-])o1 (centres unmarked)", "cell line": "RAW264.7", "test": "cell growth or viability, MTT", "IC50": "31 µM"}
{"SMILES": "COc1ccccc1NCCCNCC(O)COc1cccc2[nH]c3ccccc3c12 (centres unmarked)", "cell line": "NCI-H1299", "test": "cell growth or viability, CCK-8", "conditions": "72 h", "IC50": "8.9 µM"}
{"SMILES": "Clc1ccc(-c2nc3ccccc3n2Cc2ccccc2)cc1", "cell line": "human Rhabdomyosarcoma cell", "test": "cell growth or viability, MTT", "IC50": "31.7 µM"}
{"SMILES": "COc1cc(/C=C/C(=O)/C=C(O)/C=C/c2ccccn2)ccc1O", "cell line": "CHO-K1", "test": "cell growth or viability, SRB", "conditions": "72 h", "IC50": "30.9 µM"}
{"SMILES": "CCn1c(-c2nnc(NC(=O)c3cc4c([nH]c5ccccc54)c(-c4ccc(C)cc4)n3)s2)cc2ccccc21", "cell line": "HL-60", "test": "cell growth or viability, MTT", "conditions": "72 h", "IC50": "39.6 µM"}
{"SMILES": "Nc1ccc(-c2nc3cnccn3c2N)cc1", "cell line": "Vero", "test": "cell growth or viability, MTT", "conditions": "48 h", "IC50": "96 µM"}
{"SMILES": "Cc1ccc2nc(-c3ccc(F)cc3)n(Cc3ccccc3)c2c1", "cell line": "human Rhabdomyosarcoma cell", "test": "cell growth or viability, MTT", "IC50": "35.1 µM"}
{"SMILES": "O=C(/C=C(O)/C=C/c1cccnc1)/C=C/c1cccnc1", "cell line": "CHO-K1", "test": "cell growth or viability, MTT", "conditions": "72 h", "IC50": "7.2 µM"}
{"SMILES": "CCCCN(CCCC)C(=O)c1ncn2c(=O)n(C)nnc12", "cell line": "D54", "test": "cell growth or viability, resazurin", "conditions": "7 days", "IC50": "11 µM"}
{"SMILES": "c1ccc2[nH]c(-c3ccncc3)nc2c1", "cell line": "human Rhabdomyosarcoma cell", "test": "cell growth or viability, MTT", "conditions": "48 h", "IC50": "31.2 µM"}
{"SMILES": "COc1cc(/C=C/C(=O)/C=C(O)/C=C/c2c[nH]c3ccccc23)ccc1O", "cell line": "CHO-K1", "test": "cell growth or viability, SRB", "conditions": "72 h", "IC50": "23.3 µM"}
{"SMILES": "O=C(O)Cc1ccccc1Nc1c(Cl)cccc1Cl", "cell line": "RAW264.7", "test": "reactive oxygen species, inhibitor", "conditions": "LPS-stimulated", "IC50": "50.1 µM"}
{"SMILES": "COCCNC(=C\\C(=O)/C=C/c1cccnc1)/C=C/c1cccnc1", "cell line": "CHO-K1", "test": "cell growth or viability, MTT", "conditions": "72 h", "IC50": "45.1 µM"}
{"SMILES": "COc1cc(/C=C/C(=O)CC(=O)/C=C/c2ccc(O)c(OC)c2)ccc1O", "cell line": "CHO-K1", "test": "cell growth or viability, SRB", "conditions": "72 h", "IC50": "38.8 µM"}
{"SMILES": "CSc1ccc(-c2nc3ccc(C)cc3n2Cc2ccccc2)cc1", "cell line": "human Rhabdomyosarcoma cell", "test": "cell growth or viability, MTT", "IC50": "31.7 µM"}
{"SMILES": "COc1ccccc1CCCNCC(O)COc1cccc2[nH]c3ccccc3c12 (centres unmarked)", "cell line": "NCI-H1299", "test": "cell growth or viability, CCK-8", "conditions": "72 h", "IC50": "7.2 µM"}
{"SMILES": "COCOc1c(OC)cc(C(=O)c2csc(-c3ccccc3)n2)cc1OC", "cell line": "B16-F1", "test": "cell growth or viability, SRB", "IC50": "0.055 µM"}
{"SMILES": "CCN(CC)C(=O)c1ncn2c(=O)n(C)nnc12", "cell line": "D54", "test": "cell growth or viability, resazurin", "conditions": "7 days", "IC50": "13 µM"}
{"SMILES": "CC(C)CNC(=C\\C(=O)/C=C/c1cccnc1)/C=C/c1cccnc1", "cell line": "CHO-K1", "test": "cell growth or viability, SRB", "conditions": "72 h", "IC50": "28.6 µM"}
{"SMILES": "COc1ccccc1/C=C/CNCC(O)COc1ccc(C2CCCCC2)cc1 (centres unmarked)", "cell line": "NCI-H1299", "test": "cell growth or viability, CCK-8", "conditions": "72 h", "IC50": "29.5 µM"}
{"SMILES": "C(=C\\c1c[nH]c2ccccc12)/c1cc(/C=C/c2cccs2)[nH]n1", "cell line": "CHO-K1", "test": "cell growth or viability, MTT", "conditions": "72 h", "IC50": "0.9 µM"}
{"SMILES": "O=C(/C=C(/C=C/c1cccnc1)NCCCO)/C=C/c1cccnc1", "cell line": "CHO-K1", "test": "cell growth or viability, SRB", "conditions": "72 h", "IC50": "> 75 µM"}
{"SMILES": "COc1cccc2c1C(=O)c1c(O)c3c(c(O)c1C2=O)C[C@@](O)(C(=O)CO)C[C@@H]3O[C@H]1C[C@H](N)[C@H](O)[C@H](C)O1", "cell line": "CHO-K1", "test": "cell growth or viability, SRB", "conditions": "72 h", "IC50": "2.4 µM"}
{"SMILES": "C[C@@H](Oc1cc(-c2cnn(C3CCNCC3)c2)cnc1N)c1c(Cl)ccc(F)c1Cl", "cell line": "Rh30", "test": "cell growth or viability", "conditions": "72 h", "IC50": "0.99 µM"}
{"SMILES": "O=C(/C=C(O)/C=C/c1c[nH]c2ccccc12)/C=C/c1c[nH]c2ccccc12", "cell line": "CHO-K1", "test": "cell growth or viability, SRB", "conditions": "72 h", "IC50": "12.1 µM"}
{"SMILES": "COc1cc(Nc2nccc(-c3cnn4nc(OC)ccc34)n2)cc(C(F)(F)F)c1", "cell line": "SNU-840", "test": "cell growth or viability, ATP luminescence", "IC50": "0.37 µM"}
{"SMILES": "O=C(/C=C(O)/C=C/c1ccc[nH]1)/C=C/c1ccc[nH]1", "cell line": "CHO-K1", "test": "cell growth or viability, MTT", "conditions": "72 h", "IC50": "6.9 µM"}
{"SMILES": "COc1ccccc1CCNCC(O)COc1cccc2[nH]c3ccccc3c12 (centres unmarked)", "cell line": "NCI-H1299", "test": "cell growth or viability, CCK-8", "conditions": "72 h", "IC50": "15.2 µM"}
{"SMILES": "CC(C)C[C@H](NC(=O)[C@H](Cc1ccccc1)NC(=O)c1cnccn1)B(O)O", "cell line": "NCI-H1437", "test": "cell growth or viability, ATP luminescence", "IC50": "0.013 µM"}
{"SMILES": "COc1ccccc1/C=C/CNCC(O)COc1ccc2[nH]ccc2c1 (centres unmarked)", "cell line": "NCI-H1299", "test": "cell growth or viability, CCK-8", "conditions": "72 h", "IC50": "25.3 µM"}
{"SMILES": "COc1cccc2c1C(=O)c1c(O)c3c(c(O)c1C2=O)C[C@@](O)(C(=O)CO)C[C@@H]3O[C@H]1C[C@H](N)[C@H](O)[C@H](C)O1", "cell line": "CHO-K1", "test": "cell growth or viability, MTT", "conditions": "72 h", "IC50": "1.4 µM"}
{"SMILES": "CCCNc1nc(NCCC)nc(Nc2ccc(Br)cc2)n1", "cell line": "SK-BR-3", "test": "cell growth or viability, SRB", "conditions": "72 h", "IC50": "22.5 µM"}
{"SMILES": "COc1cc(/C=C/c2cc(/C=C/c3ccncc3)[nH]n2)ccc1O", "cell line": "CHO-K1", "test": "cell growth or viability, SRB", "conditions": "72 h", "IC50": "41.8 µM"}
{"SMILES": "CN(C)c1ccc(-c2nc3ccccn3c2NC(C)(C)C)cc1", "cell line": "Vero", "test": "cell growth or viability, MTT", "conditions": "48 h", "IC50": "87 µM"}
{"SMILES": "O=C(/C=C(O)/C=C/c1cccs1)/C=C/c1c[nH]c2ccccc12", "cell line": "CHO-K1", "test": "cell growth or viability, SRB", "conditions": "72 h", "IC50": "11.1 µM"}
{"SMILES": "Cc1cc(Nc2ncc(Cl)c(Nc3ccccc3S(=O)(=O)C(C)C)n2)c(OC(C)C)cc1C1CCNCC1", "cell line": "Rh30", "test": "cell growth or viability", "conditions": "72 h", "IC50": "0.64 µM"}
{"SMILES": "COc1cc(/C=C/C(=O)/C=C(O)/C=C/c2ccncc2)ccc1O", "cell line": "CHO-K1", "test": "cell growth or viability, MTT", "conditions": "72 h", "IC50": "13.3 µM"}
{"SMILES": "Cc1ccc2nc(-c3ccc(Cl)cc3)n(Cc3ccccc3Cl)c2c1", "cell line": "human Rhabdomyosarcoma cell", "test": "cell growth or viability, MTT", "IC50": "41 µM"}
{"SMILES": "Brc1ccc(Nc2nc(NCc3ccccc3)nc(NCc3ccccc3)n2)cc1", "cell line": "SK-BR-3", "test": "cell growth or viability, SRB", "conditions": "72 h", "IC50": "20.4 µM"}
